Data on two compounds can be found in ChEMBL document CHEMBL2331548, “Identification of N-acyl 4-(3-pyridonyl)phenylalanine derivatives and their orally active prodrug esters as dual acting α4β1 and α4β7 receptor antagonists” (Bioorg Med Chem Lett, 2013).

Values after ≈ are worked out from the molar mass of the structure shown.

Usually IC50 stands for the midpoint of a concentration-inhibition curve. The AUC is the area under the concentration-time curve, a measure of exposure. As usually defined, the Papp is the rate of passage across a membrane or cell layer, normalised by area and donor concentration. One may read the clearance as the volume of plasma or blood freed of the substance per unit of time. The term solubility denotes how much of the substance goes into solution per volume. As usually defined, the bioavailability is the share of a dose that reaches the circulation, judged against a reference dose that is usually intravenous. By IC20 is commonly meant the concentration at which the effect reaches the 20% level.

The target in series [1] is T1, Integrin alpha-4/beta-1 (Homo sapiens, UniProt P05556+P13612). Description: Inhibition of human VCAM1 binding to integrin alpha4beta1 receptor in human Ramos cells labeled with Calcein AM relative to RO0270608. It counts as cell-based. In a few lines: (§1)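 Serially diluted compound tested for blocking adhesion of Calcein AM-labelled cells to recombinant human counter-ligand: RAMOS cells on VCAM-1 (α4β1) and RPMI 8866 cells on MAdCAM-1 (α4β7). Cells activated beforehand in Mn2+-containing binding buffer for maximal activation. IC50 taken from fluorescence; RO0270608 run on every plate, and relative potency expressed as fold versus this control because cell activity drifted with passage.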

A further series concerns the target T2, Integrin alpha-4/beta-7 (Homo sapiens, UniProt P13612+P26010).
T2 sequence (P13612 whole entry): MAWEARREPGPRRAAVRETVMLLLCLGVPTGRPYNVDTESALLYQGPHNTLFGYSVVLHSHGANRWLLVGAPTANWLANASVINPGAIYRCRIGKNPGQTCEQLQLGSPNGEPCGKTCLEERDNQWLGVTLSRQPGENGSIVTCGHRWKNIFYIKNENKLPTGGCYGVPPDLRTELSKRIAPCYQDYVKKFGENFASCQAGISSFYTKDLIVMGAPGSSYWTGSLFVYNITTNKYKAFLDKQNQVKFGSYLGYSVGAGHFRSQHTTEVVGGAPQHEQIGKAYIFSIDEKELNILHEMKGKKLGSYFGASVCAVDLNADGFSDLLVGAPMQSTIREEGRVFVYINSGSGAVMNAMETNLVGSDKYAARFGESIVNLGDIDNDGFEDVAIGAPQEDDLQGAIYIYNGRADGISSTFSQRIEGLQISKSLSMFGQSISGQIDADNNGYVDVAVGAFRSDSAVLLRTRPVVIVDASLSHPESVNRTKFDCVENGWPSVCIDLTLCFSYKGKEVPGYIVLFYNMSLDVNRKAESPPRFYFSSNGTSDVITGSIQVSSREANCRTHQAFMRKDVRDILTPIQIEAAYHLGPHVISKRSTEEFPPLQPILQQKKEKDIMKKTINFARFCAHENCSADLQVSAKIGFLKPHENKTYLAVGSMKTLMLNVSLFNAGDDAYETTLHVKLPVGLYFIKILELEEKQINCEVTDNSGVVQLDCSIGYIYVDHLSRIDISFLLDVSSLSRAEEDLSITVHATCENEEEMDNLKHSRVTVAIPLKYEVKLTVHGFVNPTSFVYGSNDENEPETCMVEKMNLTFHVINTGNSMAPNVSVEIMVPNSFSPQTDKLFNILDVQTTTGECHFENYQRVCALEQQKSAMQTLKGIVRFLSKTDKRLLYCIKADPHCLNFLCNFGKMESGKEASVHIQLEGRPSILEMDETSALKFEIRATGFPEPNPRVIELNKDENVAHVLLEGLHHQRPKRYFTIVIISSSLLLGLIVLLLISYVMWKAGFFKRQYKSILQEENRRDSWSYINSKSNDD
T2 sequence (P26010 whole entry): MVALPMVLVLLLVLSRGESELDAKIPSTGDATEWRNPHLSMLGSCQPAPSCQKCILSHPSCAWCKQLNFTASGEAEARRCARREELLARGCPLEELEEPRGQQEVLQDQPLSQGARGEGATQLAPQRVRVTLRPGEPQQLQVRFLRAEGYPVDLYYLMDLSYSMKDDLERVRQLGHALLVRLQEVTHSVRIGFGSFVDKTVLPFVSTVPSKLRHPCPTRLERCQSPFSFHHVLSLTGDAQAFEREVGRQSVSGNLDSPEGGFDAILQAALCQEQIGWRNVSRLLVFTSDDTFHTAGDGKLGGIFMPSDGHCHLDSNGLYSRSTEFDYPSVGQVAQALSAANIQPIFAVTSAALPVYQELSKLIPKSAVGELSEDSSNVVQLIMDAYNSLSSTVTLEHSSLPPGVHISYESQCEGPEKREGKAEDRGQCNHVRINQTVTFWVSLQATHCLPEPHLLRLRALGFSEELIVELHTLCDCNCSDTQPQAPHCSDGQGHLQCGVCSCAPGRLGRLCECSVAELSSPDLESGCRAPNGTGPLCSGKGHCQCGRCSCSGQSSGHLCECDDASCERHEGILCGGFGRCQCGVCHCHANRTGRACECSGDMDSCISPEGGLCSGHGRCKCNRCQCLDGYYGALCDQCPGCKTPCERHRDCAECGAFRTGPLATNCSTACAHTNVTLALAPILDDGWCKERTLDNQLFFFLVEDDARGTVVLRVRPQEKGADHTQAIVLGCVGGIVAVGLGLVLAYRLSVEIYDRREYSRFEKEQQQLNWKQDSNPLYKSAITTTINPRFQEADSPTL
Description: Inhibition of human MAdCAM1 binding to integrin alpha4beta7 receptor in human RPMI 8866 cells labeled with Calcein AM. The series is classed as cell-based. In a few lines: as §1

Series [2] can be described thus: AUC in monkey at 15 mg/kg, iv. The note with it: cynomolgus monkey, plasma.
Series [3] is described as follows: Apparent permeability across human Caco2 cells. The settings on record: Caco-2. It counts as ADME, cell-based.
A short description of series [4]: Clearance in dog at 10 mg/kg, iv. It counts as ADME, organism-based, Canis lupus familiaris. Details: dose 10 mg/kg, route intravenous. The settings on record: in vivo. In a few lines:
(§2)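 Intravenous pharmacokinetics of the acid: rat and dog dosed at 10 mg/kg, monkey at 15 mg/kg. AUC (ng h/mL), clearance (mL/min/kg) and Vss (mL/kg) derived from plasma levels.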

Series [5] is described as follows: Clearance in monkey at 15 mg/kg, iv. The settings on record: cynomolgus monkey, in vivo.
The target of series [6] is Integrin alpha-4/beta-7 (Homo sapiens) (UniProt P13612+P26010). The series is described as follows: Inhibition of human MAdCAM1 binding to integrin alpha4beta7 receptor in human RPMI 8866 cells labeled with Calcein AM relative to RO0270608. The series is classed as cell-based. In outline:
as §1

For series [7], the target named is T1, Integrin alpha-4/beta-1. Description: Inhibition of human VCAM1 binding to integrin alpha4beta1 receptor in human Ramos cells labeled with Calcein AM. It counts as cell-based. In outline: as §1
Series [8] can be described thus: AUC in rat at 10 mg/kg, iv. The settings on record: plasma. The series is classed as ADME, organism-based. The arrangement: dose 10 mg/kg, route intravenous. In a few lines:
as §2

The nature of series [9]: AUC in dog at 10 mg/kg, iv. It counts as ADME, organism-based, Canis lupus familiaris. The settings on record: plasma. Details: dose 10 mg/kg, route intravenous. In outline:
as §2

The nature of series [10]: Clearance in rat at 10 mg/kg, iv. The series is classed as ADME, organism-based. The arrangement: dose 10 mg/kg, route intravenous. The settings on record: in vivo. In outline: as §2
The nature of series [11]: Solubility in simulated gastric fluid at pH 2.0. It counts as physicochemical. The note with it: simulated gi fluid, BLD = below limit of detection.
Series [12] is described as follows: Oral bioavailability in rat. The settings on record: in vivo. The series is classed as ADME, organism-based.
Series [13] can be described thus: Solubility in water. It counts as physicochemical.
Series [14] can be described thus: Stability in simulated intestinal fluid at pH 7.5 assessed as half life. The settings on record: simulated gi fluid. It counts as physicochemical.
The nature of series [15]: Oral bioavailability in dog. The series is classed as ADME, organism-based, Canis lupus familiaris. The settings on record: in vivo.
In another series the target is hERG (KCNH2) (Homo sapiens, UniProt Q12809). The series is described as follows: Inhibition of human ERG.
hERG (KCNH2), sequence (Q12809 whole entry): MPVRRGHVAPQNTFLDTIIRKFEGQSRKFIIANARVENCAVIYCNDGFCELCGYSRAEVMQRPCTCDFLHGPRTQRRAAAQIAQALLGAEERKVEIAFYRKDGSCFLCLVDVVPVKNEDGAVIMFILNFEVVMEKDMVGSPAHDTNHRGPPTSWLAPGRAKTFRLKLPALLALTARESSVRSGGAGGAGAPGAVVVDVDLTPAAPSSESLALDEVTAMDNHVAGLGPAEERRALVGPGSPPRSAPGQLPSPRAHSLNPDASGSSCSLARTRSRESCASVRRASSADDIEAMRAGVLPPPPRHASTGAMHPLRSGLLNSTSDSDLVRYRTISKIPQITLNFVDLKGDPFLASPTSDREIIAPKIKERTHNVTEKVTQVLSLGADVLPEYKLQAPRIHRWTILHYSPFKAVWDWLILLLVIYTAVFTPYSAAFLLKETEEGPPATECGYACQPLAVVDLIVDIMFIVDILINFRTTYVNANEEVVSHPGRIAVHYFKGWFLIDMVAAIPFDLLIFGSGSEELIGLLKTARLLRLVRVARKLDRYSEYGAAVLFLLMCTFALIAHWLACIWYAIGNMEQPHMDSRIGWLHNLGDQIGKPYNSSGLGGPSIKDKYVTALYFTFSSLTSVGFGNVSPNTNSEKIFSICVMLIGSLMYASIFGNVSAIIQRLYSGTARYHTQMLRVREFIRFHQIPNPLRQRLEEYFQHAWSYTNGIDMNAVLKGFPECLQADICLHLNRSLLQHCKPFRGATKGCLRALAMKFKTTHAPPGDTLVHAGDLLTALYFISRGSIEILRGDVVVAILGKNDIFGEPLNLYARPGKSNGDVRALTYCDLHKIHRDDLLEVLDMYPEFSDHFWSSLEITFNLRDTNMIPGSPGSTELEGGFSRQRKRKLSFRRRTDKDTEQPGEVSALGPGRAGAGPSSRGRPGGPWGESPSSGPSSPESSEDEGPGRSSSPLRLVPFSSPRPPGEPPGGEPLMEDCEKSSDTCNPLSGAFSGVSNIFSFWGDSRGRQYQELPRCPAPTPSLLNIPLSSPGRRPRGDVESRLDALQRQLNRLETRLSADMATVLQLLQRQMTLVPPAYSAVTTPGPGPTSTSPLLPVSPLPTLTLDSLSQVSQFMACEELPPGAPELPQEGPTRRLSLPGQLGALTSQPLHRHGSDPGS

T1 sequence (P05556 whole entry, one chain of several): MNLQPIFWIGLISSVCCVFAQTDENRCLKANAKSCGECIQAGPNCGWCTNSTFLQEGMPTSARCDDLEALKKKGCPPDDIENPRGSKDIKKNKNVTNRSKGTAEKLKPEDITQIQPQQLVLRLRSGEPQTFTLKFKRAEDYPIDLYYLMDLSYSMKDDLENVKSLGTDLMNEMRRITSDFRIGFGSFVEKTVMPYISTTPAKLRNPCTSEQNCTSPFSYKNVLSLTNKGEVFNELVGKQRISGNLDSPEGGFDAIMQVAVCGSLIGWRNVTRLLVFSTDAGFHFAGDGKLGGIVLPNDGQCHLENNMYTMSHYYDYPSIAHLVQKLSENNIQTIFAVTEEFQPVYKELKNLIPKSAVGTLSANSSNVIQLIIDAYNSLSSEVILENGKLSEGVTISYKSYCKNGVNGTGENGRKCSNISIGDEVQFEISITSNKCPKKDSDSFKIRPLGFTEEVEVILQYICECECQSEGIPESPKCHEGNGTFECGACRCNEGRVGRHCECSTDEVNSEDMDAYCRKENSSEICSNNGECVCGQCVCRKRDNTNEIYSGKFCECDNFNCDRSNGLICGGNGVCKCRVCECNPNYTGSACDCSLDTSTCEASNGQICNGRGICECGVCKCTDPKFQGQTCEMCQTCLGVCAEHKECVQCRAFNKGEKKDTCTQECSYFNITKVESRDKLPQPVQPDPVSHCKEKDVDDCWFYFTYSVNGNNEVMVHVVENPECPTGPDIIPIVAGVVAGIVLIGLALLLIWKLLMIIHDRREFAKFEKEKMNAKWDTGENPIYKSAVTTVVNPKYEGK

In the case of `Cc1cc(C(F)(F)F)c(-c2ccc(C[C@H](NC(=O)c3c(Cl)cccc3Cl)C(=O)O)cc2)c(=O)n1C`, the Ratio IC50 on Integrin alpha-4/beta-1 [1] was 0.81; in series [6], 6.5. Further, the IC50 was 42 nM at Integrin alpha-4/beta-7 and 32 nM on Integrin alpha-4/beta-1 [7]. Also, the AUC in [2] came to 35100 ng·h/mL; in series [8] it was 10900 ng·h/mL; in series [9] it was 10900 ng·h/mL. The Papp in series [3] worked out at 0.14 ×10⁻⁶ cm/s. Also, the clearance is 16.5 mL/min/kg in series [4], 3 mL/min/kg in [5] and 15.7 mL/min/kg in [10].

In the case of `CCOC(=O)[C@H](Cc1ccc(-c2c(C(F)(F)F)cc(C)n(C)c2=O)cc1)NC(=O)c1c(Cl)cccc1Cl`, the solubility result was “BLD” in [11] and 6 µg/mL (≈ 10.8 µM) in [13]. Moreover, the bioavailability in series [12] is 18%; in [15], 2%. Moreover, the Papp in series [3] stood at 27.1 ×10⁻⁶ cm/s. In addition, in series [14], the Stability entry is recorded as “Stable”. Besides, the IC20 against hERG (KCNH2) came out at 2700 nM.
